Screening results deposited in PubChem BioAssay by several laboratories.
GASC-1 inh: inhibitors of human GASC-1 (JMJD2C) demethylase; Q9H3R0; GST-JMJD2C(1-420) H3K9me3 demethylation, DELFIA europium; inhibition, % at 2.35 µM; 330,000 tested, 0.069% active; AID 2099;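 active = more than half of a compound's replicate wells show inhibition beyond 50%, single wells judged on their own value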;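 note: signal counts dimethyl H3K9 product captured on neutravidin plate; 0% = median of DMSO wells and 100% = 0.3 times that DMSO median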
Target sequence (Q9H3R0 1-420 limits assumed): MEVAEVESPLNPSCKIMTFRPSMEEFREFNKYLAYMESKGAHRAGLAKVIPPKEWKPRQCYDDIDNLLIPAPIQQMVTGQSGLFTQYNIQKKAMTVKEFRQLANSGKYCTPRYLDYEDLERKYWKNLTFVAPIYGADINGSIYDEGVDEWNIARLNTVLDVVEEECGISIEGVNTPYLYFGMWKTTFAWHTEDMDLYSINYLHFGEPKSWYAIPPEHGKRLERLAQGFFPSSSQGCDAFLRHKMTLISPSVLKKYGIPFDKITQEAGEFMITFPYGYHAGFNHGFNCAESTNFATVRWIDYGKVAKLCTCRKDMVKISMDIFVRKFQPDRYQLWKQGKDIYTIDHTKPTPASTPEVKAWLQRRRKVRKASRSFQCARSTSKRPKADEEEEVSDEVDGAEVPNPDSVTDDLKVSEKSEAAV
Mot1-301 SUMO: SUMOylation pathway inhibition by Mot1-301 growth rescue | S. cerevisiae Mot1-301 growth rescue, ATP luminescence, 38.5C; percent above DMSO median, 100 means doubled | growth rescue, % at 18.8 µM | 320,000 tested, 1% active | AID 2716;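 active = every valid replicate shows activation above 250% relative to neutral control wells; inactive = the rest, any valid replicate at or below 250%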;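 note: OY570 slx delta 5 strain wells were the positive control but not used for scaling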
T cell modulator: modulates CD8 T cell binding to vesicles; 2C CD8+ T cell-vesicle binding, flow cytometry; hits give low values; 330,000 tested, 0.068% active; response (vesicle binding), % at 7 µM;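 active = response, share of CD8 T cells binding vesicles, and their 90th percentile fluorescence all below set limits, cut at about 80% in these data, passing the limit was not always enough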;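 note: values below 100% mean blocked vesicle binding to the CD8+ T cells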
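Benchmarks: naked versus QL9-loaded vesicles / Assay system: purified 2C TCR transgenic mouse naive CD8+ T cells / Technique: high-throughput flow cytometry with anti-B7-1 and anti-CD8 staining / Timing: Cell–vesicle co-incubation 1.5 h at 37 °C, staining 20 min on ice / Read-out: percent CD8+ FL2 mean versus row control / Probe or stimulus: QL9-loaded Drosophila micro-vesicles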
HIF act: HIF pathway transcriptional activation | U2OS HRE-luciferase reporter, luminescence; normalized: DMSO 0%, desferrioxamine 100% | 300,000 tested, 0.32% active | activation, % at 7.5 µM (by protocol);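 active = mean activation of at least 10% of the iron chelator positive control signal, with at least half of replicates also reaching 10%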
Yeast Mot1 SUMO: inhibits SUMO pathway, affecting Mot1-301 yeast growth. growth activity, percent, % at 42 µM. shares compounds with Mot1-301 SUMO. S. cerevisiae Mot1-301 galactose growth, ATP luminescence, 24 h; -100 = growth of slx-deleted rescue strain. 2,300 tested, under 10 active;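 active = Signal drops as the depositor expects, and the fitted half-maximal dose is no more than ten times the top valid tested dose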;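 note: more negative values mean stronger growth rescue toward the control strain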
Starred values were filed as active, the others as inactive; i = inactive; x = not tested or not shown; + = active, no number; [ ] = remark or other dose. The list is not random: actives were taken first. Their share in the collection is about 1.4%.

SMILES	GASC-1 inh	Mot1-301 SUMO	T cell modulator	HIF act	Yeast Mot1 SUMO
CC(=O)c1ccc(N2CCN(CC(=O)Nc3cc(C)on3)CC2)cc1	-8	483*	304	0	1
CC(C)C(CC(=O)NCc1ccco1)c1ccco1 (centres undefined)	-3	646*	253	0	0
CC1(C)CC(=O)c2cnc(NC(=O)CSc3nc4ccccc4o3)nc2C1	-1	851*	458	0	1
O=C1CC(c2c[nH]c3ccccc23)C(=O)N1c1ccccc1 (centres undefined)	1	709*	470	0	0
CCCOc1ccccc1C1NC(=O)NC(C)=C1C(=O)OCCOCC (centres undefined)	9	565*	262	-1	1
CCN(CC)c1ccc(/C=N/NC(=O)OC(C)(C)C)cc1	-5	568*	397	2	0
Cc1ccc(-c2nc(-c3cccnc3)sc2CC(=O)O)cc1	-4	885*	i	0	0
COc1ccc(N2CCN(C(=O)C3CCCN(S(=O)(=O)c4ccc5c(c4)oc(=O)n5C)C3)CC2)cc1 (centres undefined)	4	450*	237	1	0[21 µM]
O=C(Nc1ccccc1F)c1ccc2ncsc2c1	11	-17	330	2	x
CN(C)S(=O)(=O)Nc1cc(F)cc(F)c1	-12	-10	298	0	x
COCc1[nH][nH]c(=O)c1C=Nc1ccc(OC(F)(F)F)cc1	-6	801*	159	0	0
Cc1ccccc1C(=O)NNC(=O)/C=C\C(=O)O	-6	792*	210	-1	0
COc1ccc(CN2CC(=O)N(c3ccc(C)cc3C)C2=S)cc1OC	-5	-10	785	-1	x
COc1ccc(/C=C/C(=O)C23CC4CC(CC(C4)C2)C3)cc1CN1CCOCC1	-1	-4	200	0	x
N#CC(CC(=O)c1ccc(F)cc1)c1ccc2c(c1)OCO2 (centres undefined)	-39	420*	307	0	0
COc1cc(/C=C(/C#N)c2ccc(F)cc2)ccc1Oc1ccc([N+](=O)[O-])cn1	2	-2	281	0	x
C=CCNC(=O)c1cc(-c2cccnc2)nc2ccccc12	-12	441*	242	0	1
CN(C(=O)CSc1nc2ccccc2c(=O)n1-c1ccccc1Cl)C1CCS(=O)(=O)C1 (centres undefined)	-11	-10	507	x	x
CCOc1ccccc1C(=O)NCc1ccc2c(c1)OCO2	11	879*	356	0	-1
CC(=O)N1N=C(N)SC12CCCC2	10	+	140	0	0
O=S1(=O)C=C(Sc2nnc(-c3ccccc3)o2)c2ccccc21	4	917*	x	-4	-2
CCC(C)Sc1ccc(-c2nc3ccc(C)cn3c2NC2CCCCC2)cc1 (centres undefined)	6	-2	206	-5	x
COc1ccc(C(=O)Cc2cc3ccccc3oc2=O)cc1	-2	31	51	2	x
Cc1ccc(S(=O)(=O)N2CCN(c3ccccc3)CC2)c(C)c1	-23	1	219	-29	x
O=C(N/N=C/c1cccnc1)c1ccc(NC(=O)c2cccc(Cl)c2)cc1	-27	18	195	1	x
SMILES	GASC-1 inh	Mot1-301 SUMO	T cell modulator	HIF act	Yeast Mot1 SUMO
COc1ccc2cc([C@@H](C)C(=O)O)ccc2c1	x	-7	503	x	x
COc1ccc(NC(=O)C(=O)NNC(=O)C(C)Oc2ccc(Cl)cc2Cl)cc1 (centres undefined)	-23	15	210	0	x
COc1cc(/C=N/n2c(C3CCCCC3)n[nH]c2=S)cc(OC)c1O	-8	400*	397	1	1
CC(C)N(C)CCOC(=O)C1COc2ccccc2O1 (centres undefined)	-3	-5	232	0	x
CCCCNS(=O)(=O)c1ccc(OC)cc1	-2	495*	208	0	0
CCC(NC(=O)c1ccccc1NC(=O)c1ccco1)C(=O)O (centres undefined)	x	4	183	x	x
CC12CC3(C)CC(C)(C1)CC(C(=O)NC(=S)N1CCCC1)(C2)C3	-15	766*	246	0	1
COc1ccccc1CCc1nnc(CCC(=O)NC(C)Cn2nc(C)cc2C)o1 (centres undefined)	-4	71	279	0	x
